Many of the other results were omitted from the sample, so hits are more common in it than they were.
S1P4 antagonist – blocks the human S1P4 receptor; O95977; S1P4-expressing cells, antagonist mode, reporter read-out; inhibition, % at 4.98 µM; 220,000 tested, 0.26% active; AID 1510; in the data active means inhibition above about 29%;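 further: 0% = wells stimulated with agonist and 100% = vehicle wells without agonist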
S1P3 antag – antagonists of human S1P3 receptor. Q99500. CHO S1P3 NFAT-BLA reporter, FRET fluorescence, antagonist mode. inhibition, % at 4.98 µM. 170,000 tested, 0.27% active. AID 485;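 active means inhibition above the plate cutoff, the mean inhibition of test wells on that plate plus 3 SD, cut at about 28% in these data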;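 further: cells challenged with S1P at its EC80 of 0.8 µM; blue over green emission ratio from cleaved BLA substrate after 4 h stimulation; 0% = S1P-stimulated wells and 100% = unstimulated DMSO-only wells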
S1P4 agonist – human S1P4 receptor agonism. activation, % at 4.98 µM. 220,000 tested, 0.35% active. S1P4-expressing cell line, agonist reporter assay; in the data active means activation above about 11%;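 further: 0% = DMSO vehicle and 100% = reference agonist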
L major viab – reduces viability of Leishmania major promastigotes; AID 1063; resazurin fluorescence viability; 200,000 tested, 9% active; inhibition, % at 10 µM; in the data active means inhibition above about 50%;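 further: promastigotes grown with compound for 44 hours at 28 °C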
MDM2 E3 inh – blocks human Mdm2 ubiquitin ligase activity. cell-based MDM2 ubiquitination luciferase reporter, 2 h; 0 = plate control, 100 = twice control, blank-subtracted. signal enhancement, % at 5 µM. 210,000 tested, 0.11% active;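 active means signal enhancement of 30% or more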;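 further: luminescence tracks abundance of the self-degrading MDM2-luciferase fusion protein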
Target sequence (Q00987 whole entry, looked up, the tested form may be a part): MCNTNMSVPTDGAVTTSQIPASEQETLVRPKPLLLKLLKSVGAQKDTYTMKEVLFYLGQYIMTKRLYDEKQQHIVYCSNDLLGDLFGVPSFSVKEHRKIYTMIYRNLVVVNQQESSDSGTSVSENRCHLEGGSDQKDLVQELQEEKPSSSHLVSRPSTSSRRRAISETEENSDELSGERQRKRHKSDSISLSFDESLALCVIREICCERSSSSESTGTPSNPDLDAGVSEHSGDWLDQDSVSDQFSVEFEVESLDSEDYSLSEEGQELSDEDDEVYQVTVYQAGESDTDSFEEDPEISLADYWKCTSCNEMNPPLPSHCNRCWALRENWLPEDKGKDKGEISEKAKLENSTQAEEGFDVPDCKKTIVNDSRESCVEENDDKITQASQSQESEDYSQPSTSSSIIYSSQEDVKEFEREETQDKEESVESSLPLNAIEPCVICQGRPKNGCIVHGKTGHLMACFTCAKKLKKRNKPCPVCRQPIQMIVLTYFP
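Test system: stable mammalian line carrying autodegrading MDM2–luciferase fusion reporter; quantity: 2000 cells in each well; times: 4 h cell settling then 2 h compound exposure, 37 °C; detection: luminescence with SteadyLite reagent, 15 min at room temperature; evaluation: percent signal gain over controls, blank-subtracted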
* marks the source's active call; other numbers are inactive results; . = not tested or not shown.

SMILES	S1P4 antagonist	S1P3 antag	S1P4 agonist	L major viab	MDM2 E3 inh
Cc1ccc2nc(NC(=O)Cn3nc(C)c([N+](=O)[O-])c3C)sc2c1	-14.2	-10.4	2.5	68.7*	-7.5
CCOC(=O)N1CCN(CC(=O)Nc2ccc(F)c(F)c2)CC1	-11.5	-21.8	3.0	-4.0	-3.0
COc1ccc(C2CC(c3ccc([N+](=O)[O-])cc3)=NN2C(=O)c2ccccc2)cc1OC (configuration not stated)	-1.6	8.4	-1.5	7.5	2.0
O=S(=O)(Cc1ccccc1)NCC1CCCN(Cc2ccc3nonc3c2)C1 (configuration not stated)	-4.8	2.0	5.3	92.5*	-2.7
Cc1cc(C(=O)CSc2nnc(-c3cccs3)o2)c(C)n1-c1ccccc1	-6.2	-14.2	-0.1	0.1	-45.6
CC(=O)N(c1ccccc1C)C1CCCC1	-14.5	-0.1	0.1	-1.6	4.5
Cc1cc(C)c2nc(NC(=O)c3cccc(S(=O)(=O)N4CCc5ccccc54)c3)sc2c1	-33.4	-2.4	0.2	17.4	7.0
COc1ccc(C(=O)OC(COc2ccccc2)Cn2ccnc2)cc1 (configuration not stated)	-6.1	.	0.9	100.0*	2.1
COC(=O)c1ccc(COc2ccccc2/C=N/NS(=O)(=O)c2ccccc2)cc1	-4.6	.	0.1	30.8	-22.5
COc1cccc(-c2nc(-c3ccc4c(c3)-c3ccccc3S4(=O)=O)c(-c3ccccc3)[nH]2)c1OC	-8.7	.	0.7	56.7*	-0.6
C=CCNC(=O)c1onc(CCl)c1C(=O)OC	3.5	.	-1.1	100.7*	14.0
Cc1ccc2c(Cl)c(C(=O)NCc3cccnc3)sc2c1	-10.4	.	-2.0	-6.7	-12.2
CCc1ccc(Nc2cnn(-c3nc4ccccc4s3)c(=O)c2Cl)cc1	-20.0	-18.1	0.2	65.3*	-13.8
COc1cc(/C=C(\C#N)C(=O)NC2CCCCC2C)ccc1OS(=O)(=O)c1ccc(C)cc1 (configuration not stated)	19.1	-12.1	1.6	100.1*	-5.8
FC(F)(F)c1cccc(NC(=S)NNC(=S)Nc2cccc(C(F)(F)F)c2)c1	-10.9	2.0	0.8	.	-0.9
CN(c1ccccc1)S(=O)(=O)c1cccc(NC(=O)CC(C)(C)C)c1	-1.1	9.8	-0.7	96.5*	3.3
CCN=C(NCC)SC1CC(=O)N(c2cccc(OCC)c2)C1=O (configuration not stated)	2.8	-13.2	-1.4	-5.7	-5.5
CCCCn1c(NCc2ccc3c(c2)OCO3)nc2ccccc21	6.3	.	0.2	38.0	0.9
O=C(OCc1ccc(F)cc1)c1ccc2ccccc2n1	0.0	-7.7	1.4	-12.0	-12.2
CCc1nnc(NC(=O)CN2CCN(c3ccccc3F)CC2)s1	-24.9	-4.8	2.0	-7.6	3.8
Cc1ccc(Cn2ncc3c(N4CCN(C5CCCC5)CC4)ncnc32)cc1	-1.5	-5.0	0.1	55.4*	-9.0
Cc1cccc(OCCN2CSC(=S)N(C)C2)c1	-17.8	.	2.5	99.6*	-12.7
Clc1ccc(CNc2nnnn2-c2ccccc2)c(Cl)c1	-8.1	.	-0.7	11.1	15.6
COc1ccc(CCN2C(=O)NC(NC(=O)CCc3ccccc3)(C(F)(F)F)C2=O)cc1OC (configuration not stated)	-18.4	-18.4	-0.3	69.7*	-8.5
CN(CC(O)COCc1ccccc1F)C1CCCCC1 (configuration not stated)	0.0	20.0	0.1	.	.
SMILES	S1P4 antagonist	S1P3 antag	S1P4 agonist	L major viab	MDM2 E3 inh
Clc1ccc(-c2cn(-c3ccccc3)c3[n+]2CCS3)cc1	-16.9	-3.1	0.8	69.8*	1.7
OC(COc1ccccc1)Cn1c2ccccc2c2ccccc21 (configuration not stated)	5.2	-2.1	-0.2	69.6*	-8.7
COC(=O)c1ccc(-c2ccco2)n1Cc1nc(-c2ccc(OC)c(OC)c2)oc1C	-17.3	18.4	2.3	66.0*	-17.8
Cc1ccccc1Nc1nc(-c2cccnc2)nc2ccccc12	0.3	4.1	-2.3	77.9*	-0.2
CCCCN(C)C1CCN(C(=S)Nc2cccc(SC)c2)CC1	-11.5	-6.5	1.1	90.0*	-13.9
N/C(=N\N=C\c1cccs1)SC1CC(=O)N(c2ccc(Br)cc2)C1=O (configuration not stated)	-8.6	-2.4	1.0	100.0*	-5.2
O=C(Nc1ccccc1)N1N=C(c2cccs2)CC1c1cccs1 (configuration not stated)	4.6	10.9	1.1	89.5*	-9.3

Assay outcomes from PubChem.
